# Compound activity (PubChem)
# PHOSPHO1 block: PubChem AID 1565; 1.1% of 290,000 active; recombinant PHOSPHO1, absorbance phosphatase assay; inhibition, % at 13.3 µM; Phosphoethanolamine/phosphocholine phosphatase (Homo sapiens), Q8TCT1; in the data active means inhibition above about 60%
# MrgX1 PAM: positive allosteric modulators of MrgX1, primary screen, HEK293 cells, Fluo-4 calcium flux; Mas-related G-protein coupled receptor member X1 (Homo sapiens), Q96LB2; FDSS; stronger effect = higher value; B-score at 10 µM; 0.63% of 310,000 active;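 active means plate-corrected calcium response at least 3 library SD above typical, normal starting fluorescence, not activating the receptor alone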;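 further: compound read alongside a low EC10 to EC30 dose of BAM8-22 agonist; peak minus trough fluorescence over baseline measured at the second addition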
# Target sequence (Q96LB2 whole entry, looked up): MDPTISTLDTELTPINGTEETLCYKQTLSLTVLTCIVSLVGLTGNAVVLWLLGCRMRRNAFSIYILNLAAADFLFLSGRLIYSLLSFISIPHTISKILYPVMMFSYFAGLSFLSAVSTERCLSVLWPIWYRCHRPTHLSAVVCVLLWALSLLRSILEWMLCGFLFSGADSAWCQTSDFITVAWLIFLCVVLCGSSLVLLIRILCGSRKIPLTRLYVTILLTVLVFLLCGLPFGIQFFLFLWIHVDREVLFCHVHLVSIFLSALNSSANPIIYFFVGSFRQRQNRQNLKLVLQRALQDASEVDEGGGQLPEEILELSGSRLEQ
# RGS4 block: RGS4 inhibitors, primary screen, cell-based, HEK293 M3R inducible RGS4, calcium flux | Regulator of G-protein signaling 4 (Homo sapiens), P49798 | AID 463165, 2010 | Fluo-4 calcium flux; stronger effect = higher value; triggered by carbachol at its EC20 | 0.45% of 310,000 active | B-score at 10 µM;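 active means B-score, a plate-corrected calcium signal, over three deviations above library mean, with baseline fluorescence within five deviations of library mean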;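 further: RGS4 expression induced by doxycycline in cells with stable M3 receptor; B-score is computed from the integrated fluorescence ratio over baseline after carbachol; higher B-score means a larger calcium signal and so more RGS4 inhibition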
# Target sequence (P49798 whole entry, looked up): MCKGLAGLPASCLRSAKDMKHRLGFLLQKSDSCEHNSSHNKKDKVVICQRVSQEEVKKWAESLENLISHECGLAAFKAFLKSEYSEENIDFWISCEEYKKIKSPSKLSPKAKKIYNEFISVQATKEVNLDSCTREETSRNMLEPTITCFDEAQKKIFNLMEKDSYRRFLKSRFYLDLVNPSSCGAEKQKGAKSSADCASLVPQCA
# MrgX1 antagonist: antagonists of human MrgX1 receptor, primary screen, HEK293 cells, Fluo-4 calcium flux | BAM8-22 antagonism; stronger effect = lower value | B-score at 10 µM | 1.3% of 310,000 active;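 active means calcium-response B-score plate-corrected more than 3 library SD below zero, starting fluorescence within 5 deviations, no agonist response on first addition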;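 further: peak minus trough fluorescence over baseline after final BAM8-22 challenge near maximal dose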
# RGS4 pot: RGS4 potentiators or activators, primary screen, cell-based, HEK293 M3R inducible RGS4, calcium flux; carbachol calcium flux Fluo4; stronger effect = lower value; B-score at 10 µM; 0.92% of 310,000 active; AID 463111, 2010;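 active means B-score of the integrated calcium signal more than 4 SD below the library mean, with starting fluorescence not abnormally high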;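 further: negative B-score means reduced calcium response which marks RGS4 activation or potentiation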
#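 Reagent: ECmax carbachol challenge; Test system: M3R-expressing HEK293 line, RGS4 induced by doxycycline; Schedule: overnight RGS4 induction, 30 min dye load 37 °C, 20 min compound RT; Detection: calcium dye Fluo4 fluorescence; Read-out: Agonist-evoked peak-minus-minimum fluorescence over baseline, integrated ratio, B score.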
# MrgX1 ag: agonists of human MrgX1 receptor, primary screen, HEK293 cells, Fluo-4 calcium flux. Mas-related G-protein coupled receptor member X1 (Homo sapiens), Q96LB2. 0.44% of 310,000 active. Fluo-4 calcium fluorescence, agonist mode; stronger effect = higher value. B-score at 10 µM;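 active means calcium response B-score plate-corrected fluorescence ratio at least 3 library SD, with starting fluorescence B-score inside 5 SD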
#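 Test system: HEK293 cells stably expressing human MrgX1 receptor; Input: fifteen thousand cells per well; Dosing: compound delivered in addition one of three; Schedule: overnight seeding, then 1 h dark dye loading; Technique: Fluo-4 NW calcium fluorescence; Measure: B-scored fluorescence response ratio; Controls: positive and negative controls per plate.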
# RGS4 inh valid: enhanced carbachol calcium response, M3R/RGS4 cells, RGS4 inhibitor project, cell-based, validation screen, HEK293 M3R/RGS4, calcium flux. carbachol calcium Fluo-4 fluorescence; carbachol added at its EC20; 0 = buffer wells, 100 = carbachol control. calcium response, % at 10 µM. AID 492999, 2010. 65% of 1,700 active. shares compounds with RGS4 block;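 active means duplicate-averaged calcium response above the buffer-only control mean plus 5 SD of those controls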;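 further: integrated fluorescence ratio F max minus min over baseline F0; higher response in RGS4-induced cells means RGS4 inhibition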
# RGS4 uninduced: carbachol calcium response in non-induced M3R cells, confirmation, counter-screen for RGS4 inhibitor project, cell-based, HEK293 M3R | shares compounds with RGS4 block | carbachol calcium Fluo-4; submaximal (EC20) carbachol stimulus; buffer wells 0%, carbachol control wells 100% | activity (percent), % at 10 µM | 20% of 1,900 active | AID 493000, 2010; call rule not given here;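 further: RGS4 induction absent so cells express M3R without RGS4; higher means more calcium signal and flags a non-specific hit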
# RGS4 inh ctr2: second counter-screen for RGS4 inhibitors: non-induced cells without carbachol; calcium response (agonist-mode artifact), % at 10 µM; HEK293 M3R/RGS4 non-induced, Fluo-4 calcium, no carbachol; normalised: buffer wells 0%, carbachol wells 100%; shares compounds with RGS4 block; 22% of 1,900 active;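 active means duplicate-averaged calcium rise in uninduced cells above buffer wells' mean plus 5 SD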
# * marks the source's active call; other numbers are inactive results; i = inactive; / = no result shown. Only some compounds are listed: those with a hit (about 4.5% of all), similar ones and a draw of the others.
SMILES,PHOSPHO1 block,MrgX1 PAM,RGS4 block,MrgX1 antagonist,RGS4 pot,MrgX1 ag,RGS4 inh valid,RGS4 uninduced,RGS4 inh ctr2
O=C1NC(=O)N(Cc2ccccc2Cl)C(=O)/C1=C/c1cccs1,-11,i,i,i,i,i,/,/,/
Cc1cccc(N2C(=O)NC(=O)/C(=C\C=C\c3ccco3)C2=O)c1,-29,i,17*,i,i,57*,49%*,64%*,88%*
CC1N=C(c2ccccc2)c2cc(Br)ccc2NC1=O (stereo unspecified),20,i,i,i,i,i,/,/,/
CCC(=NCc1cc(OC)cc(OC)c1)c1c(O)[nH]c(=O)[nH]c1=O,51,i,i,i,i,i,/,/,/
Cc1cccc(OP(=O)(Nc2cccnc2)Oc2cccc(C)c2)c1,6,i,i,i,i,i,/,/,/
O=C1NC(=O)N(Cc2ccco2)C(=O)/C1=C/C=C/c1ccco1,-35,i,5.4*,i,i,36*,i,i,i
O=C1NC(=O)N(Cc2ccc(F)cc2)C(=O)/C1=C/c1cccs1,-3,i,30*,i,i,i,15%*,i,i
Cc1ccc(N2C(=O)NC(=O)/C(=C\C=C\c3ccco3)C2=O)cc1C,0,i,22*,i,i,i,28%*,32%*,40%*
Cc1ccc(-c2cc(-c3ccccc3)cc(-c3ccccc3)[n+]2-c2ccc(C(=O)O)cc2)cc1,/,i,i,i,i,i,/,/,/
Cc1ccc(N2C(=O)NC(=O)/C(=C\C=C\c3ccco3)C2=O)cc1,8,i,i,i,i,i,/,i,12%*
O=C1NC(=O)N(CCc2ccc(F)cc2)C(=O)/C1=C\C=C\c1ccccc1,-17,/,/,/,/,/,/,/,/
C=CCN1C(=O)/C(=C/c2ccc(Br)s2)C(=O)NC1=S,-2,i,11*,-5.6*,i,i,5.0%*,i,i
O=C(Cn1ccc2ccccc2c1=O)NCC(=O)N1CCC2(CC1)OCCO2,20,i,i,i,i,i,/,/,/
O=C(c1ccc(N2CC3CC(C2)c2cccc(=O)n2C3)c([N+](=O)[O-])c1)N1CCCCC1 (stereo unspecified),-2,i,i,i,i,i,/,/,/
O=C1NC(=O)C(=Cc2coc3ccc(O)cc3c2=O)C(=O)N1,-2,i,5.3*,i,i,i,8.5%*,i,i
CN1C(=O)C(=Cc2ccc(N3CCOCC3)o2)C(=O)N(C)C1=S,-6,i,i,i,i,i,/,/,/
CC(=O)OC1CCC2(/C=N/O)C(=CCC3C4CCC(=O)C4(C)CCC32)C1 (stereo unspecified),8,i,i,i,i,i,/,/,/
CC/C(=N\N1CCN(C)CC1)c1c(O)[nH]c(=O)[nH]c1=O,18,i,i,i,i,i,/,/,/
CN1C(=O)C(=Cc2ccc(Sc3ccccc3)o2)C(=O)N(C)C1=O,38,i,27*,i,i,i,23%*,i,210%*
CN1CCN(c2ccc(Cl)cc2N)CC1,12,i,i,i,i,i,/,/,/
